Assay results taken from PubChem BioAssay.
Activity calls are given as the source filed them.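 Rule for the calls, unless noted: active = inhibition above 20% together with a positive visual image hit; inconclusive = visual image hit but inhibition not above 20%; inactive = no visual image hit.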

Assays:
[1] = inhibitors of TNFa-induced NFkB p65 translocation, primary screen, imaging, HUVEC, MLSMR starter and 10KST1 sets (AID 438); details: HUVEC TNFa-induced p65 nuclear translocation; cell count: measured here: nuclei count (cytotoxicity indicator), at 2.08 µM; inhibition: at 2 µM, stronger effect = higher value, 0% TNFa-plus-vehicle, 100% no-TNFa wells;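 note: compound added about 3h40 before a 20 min TNFalpha stimulation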;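 for inhibition: signal is the nuclear over cytoplasmic p65 intensity ratio per well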
[2] = reduction of polyQ htt aggregates in cells – imaging, exon1htt(103Q)mCFP cells, high-content imaging, primary screen (AID 483;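 active = visual image review flags a hit and inhibition of aggregation exceeds 20%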;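 note: compound exposure lasted 3 days before fixation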;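 for nuclei count: percent of the per-plate median nuclei count of sample wells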); details: exon1htt(103Q)mCFP cell line, aggregate imaging, at 2 µM; inhibition of aggregation: stronger effect = higher value; nuclei count: measured here: cell count, toxicity
[3] = endothelial E-selectin expression blockers – imaging, HUVEC, immunofluorescence, MLSMR starter and 10KST1 sets, primary screen (AID 487;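 active = visually confirmed hit in the image check and inhibition above 20%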;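 for inhibition: signal is fraction of cell area covered by stained E-selectin grains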;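 for nuclei count: 100% = median nuclei count of all wells on the same plate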); details: HUVEC TNFalpha-induced E-selectin immunofluorescence imaging, at 2 µM; inhibition: stronger effect = higher value; nuclei count: measured here: cell number, toxicity
[4] = target: Voltage-gated potassium channel subunit beta-2 (Rattus norvegicus) (UniProt P62483); assay: inhibitors of rat Kvbeta2 reductase activity – biochemical, NADPH fluorescence, primary screen (AID 622;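 active = fluorescence slope higher than the sample average by over 3 SD, cut at about -0.22 in these data, passing the limit was not always enough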;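 note: slope of raw intensity against log time taken from 70 to 1610 s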); details: recombinant KvBeta, 4-cyanobenzaldehyde reduction, at 10 µM, stronger effect = higher value
Voltage-gated potassium channel subunit beta-2 (Rattus norvegicus), sequence (P62483 whole entry, looked up): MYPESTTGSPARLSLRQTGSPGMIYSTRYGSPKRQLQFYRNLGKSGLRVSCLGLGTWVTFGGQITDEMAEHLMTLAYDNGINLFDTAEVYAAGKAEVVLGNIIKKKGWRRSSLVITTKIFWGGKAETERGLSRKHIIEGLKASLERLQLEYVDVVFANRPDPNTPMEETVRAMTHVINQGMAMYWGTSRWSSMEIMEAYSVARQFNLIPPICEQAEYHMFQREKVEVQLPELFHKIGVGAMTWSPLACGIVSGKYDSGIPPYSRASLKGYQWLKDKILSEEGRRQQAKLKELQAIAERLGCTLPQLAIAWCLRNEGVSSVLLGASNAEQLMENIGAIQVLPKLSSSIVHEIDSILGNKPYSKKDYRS

[5] = target: Voltage-gated potassium channel subunit beta-2 (Rattus norvegicus) (UniProt P62483); assay: enhancers of rat Kvbeta2 NADPH turnover – biochemical, NADPH fluorescence, primary screen (AID 623;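 active = NADPH fluorescence slope more negative than the mean of all samples by about 3 SD, 99.7% confidence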;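 note: fluorescence intensity change per second fitted from 20 to 320 s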); details: Recombinant KvBeta, NADPH fluorescence decrease slope, 10 min; at 10 µM; stronger effect = lower value
[6] = target: Muscarinic acetylcholine receptor M4 (Homo sapiens) (UniProt P08173); assay: M4-linked GIRK flux change, two-sided – cell-based, HEK293 M4/GIRK, thallium flux, BTC-AM, M4 allosteric agonist project, primary screen (AID 625;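 active = fluorescence slope after compound addition differing from the mean of all tested samples at 99.7% confidence, mostly higher but some lower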;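 note: thallium influx through GIRK channels coupled to M4 in HEK293 cells with BTC-AM dye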); details: at 10 µM, actives lie on both sides
Muscarinic acetylcholine receptor M4 (Homo sapiens), sequence (P08173 whole entry, looked up): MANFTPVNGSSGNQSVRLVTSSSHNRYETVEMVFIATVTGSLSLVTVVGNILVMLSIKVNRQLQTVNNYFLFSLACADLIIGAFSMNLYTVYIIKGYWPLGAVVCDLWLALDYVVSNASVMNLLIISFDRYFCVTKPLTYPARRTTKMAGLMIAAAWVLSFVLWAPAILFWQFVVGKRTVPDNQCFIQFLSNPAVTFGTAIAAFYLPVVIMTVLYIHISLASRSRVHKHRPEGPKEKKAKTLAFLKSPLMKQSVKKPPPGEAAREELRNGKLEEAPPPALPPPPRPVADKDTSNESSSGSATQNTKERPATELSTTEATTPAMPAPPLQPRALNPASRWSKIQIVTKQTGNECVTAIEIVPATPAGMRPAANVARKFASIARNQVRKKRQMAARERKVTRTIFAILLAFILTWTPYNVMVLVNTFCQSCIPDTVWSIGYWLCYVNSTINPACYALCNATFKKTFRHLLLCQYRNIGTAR
Summary of the method: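 assay system = HEK293 cells with M4 receptor and GIRK channels | medium = pH 7.3 thallium assay buffer | doses = 10 µM final, single point | timing = cells overnight at 37 °C, BTC-AM loading 1 h, reads 2 min total | signal = BTC-AM fluorescence, 1 Hz kinetic reads | read-out = post-addition slope, 15–24 s, of baseline-normalized fluorescence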

[7] = blockers of RIG-like receptor reporter activation – cell-based, Sendai virus stimulus, luciferase, 10K MLSCN set, TLR/RLR signaling modifier project, primary screen (AID 602276;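 active = inhibition at or above 50% at 10 µM; inactive = inhibition below 50%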;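 note: firefly luciferase from ISG56 promoter only with Renilla not read in this screen; 0% = Sendai virus plus DMSO and 100% = medium plus DMSO without virus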); details: HEK293 RL24 IRF3 luciferase reporter, at 10 µM, stronger effect = higher value
[8] = TLR3 IRF3 reporter activation blockers – cell-based, poly I:C stimulus, luciferase, 10K MLSCN set, primary screen (AID 602277;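 active = inhibition of the reporter signal at or above 50%; inactive = inhibition below 50%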); details: HEK293-TLR3 RL24 IRF3 luciferase reporter, at 10 µM, stronger effect = higher value

| Compound | cell count [1] | inhibition [1] | inhibition of aggregation [2] | nuclei count [2] | inhibition [3] | nuclei count [3] | fluorescence slope [4] | NADPH fluorescence slope [5] | fluorescence slope [6] | inhibition [7] | inhibition [8] |
| --- | --- | --- | --- | --- | --- | --- | --- | --- | --- | --- | --- |
| Cc1ccc(O)c(C(=O)c2cc(C#N)c(=O)n(CC3CCCO3)c2)c1 (stereo not drawn) | 449 | -20.3% (inactive) | 33.7% (active) | 70.1% | 82.1% (active) | 53.1% | -0.561 (inactive) | -4.5e-05 (inactive) | 0.00669 (inactive) | 15% (inactive) | 24.8% (inactive) |
| CCOC(=O)C(CC)Sc1ncnc2nc[nH]c12 (stereo not drawn) | 351 | 1.9% (inactive) | -18.9% (inactive) | 98.7% | -46% (inactive) | 123% | -0.555 (inactive) | -2.8e-05 (inactive) | 0.00496 (inactive) | 3.43% (inactive) | 5.34% (inactive) |
| COc1ccc(OC)c(S(=O)(=O)Nc2ccc(C(N)=O)cc2)c1 | 684 | -2.6% (inactive) | -13.7% (inactive) | 107% | -57% (inactive) | 113% | -0.519 (inactive) | -0.000185 (inactive) | 0.00432 (inactive) | 18.4% (inactive) | 23.9% (inactive) |
| O=C1CCCC2=C1C(c1ccsc1)CC(=O)N2c1ccccc1 (stereo not drawn) | 550 | -11.1% (inactive) | -6.3% (inactive) | 100% | -88.5% (inactive) | 95.1% | -0.422 (inactive) | -0.000362 (inactive) | 0.00622 (inactive) | 15.9% (inactive) | 19.3% (inactive) |
| COc1ccc(-c2nnc3ccc(SC(C(C)=O)C(C)=O)nn23)cc1OC | 605 | -17% (inactive) | 14.3% (inactive) | 100% | -47.2% (inactive) | 94% | -0.348 (inactive) | -5.5e-05 (inactive) | 0.00579 (inactive) | 13.7% (inactive) | 13.4% (inactive) |
| Cc1ccnc(NC(=O)Nc2ccc(F)cc2)c1 | 478 | 8.1% (inactive) | 9.2% (inactive) | 98.7% | -266% (inactive) | 126% | -0.567 (inactive) | -9.3e-06 (inactive) | 0.0057 (inactive) | -59.1% (inactive) | -110% (inactive) |
| CCC(C)OC(=O)n1ccc(C(=O)Nc2nccs2)n1 (stereo not drawn) | 604 | -8.2% (inactive) | 8.2% (inactive) | 95% | -79.6% (inactive) | 131% | -0.575 (inactive) | -1.9e-05 (inactive) | 0.00527 (inactive) | -5.02% (inactive) | -27.4% (inactive) |
| CCn1c(=O)n(CC(=O)Nc2cc(OC)ccc2OC)c(=O)c2ccccc21 | 696 | -1.6% (inactive) | 17.9% (inactive) | 63.6% | -1.5% (inactive) | 99.5% | -0.564 (inactive) | -5.4e-05 (inactive) | 0.00496 (inactive) | 24.5% (inactive) | 23.2% (inactive) |
| Cc1cc(C)nc(SCc2nnc(SCc3ccccc3Cl)o2)n1 | 428 | -8.3% (inactive) | 16.9% (inactive) | 110% | -33.4% (inactive) | 98.3% | -0.468 (inactive) | -0.000278 (inactive) | 0.00428 (inactive) | 6.47% (inactive) | 0.418% (inactive) |
| Cc1ccc(-c2cc(C(F)F)nc(NCc3cccnc3)n2)cc1 | 590 | -26.5% (inactive) | -44.3% (inactive) | 81.9% | -97.8% (inactive) | 118% | -0.467 (inactive) | -1.4e-06 (inactive) | 0.00586 (inactive) | 7% (inactive) | -13.6% (inactive) |
| O=C(CSc1nnc(-c2cccs2)o1)N1CCOCC1 | 280 | -13.9% (inactive) | -11.6% (inactive) | 88.7% | -6.3% (inactive) | 118% | -0.539 (inactive) | -3.4e-05 (inactive) | 0.0054 (inactive) | -8.48% (inactive) | -10.8% (inactive) |
| CCn1c(CNc2ccc(C)cc2)nnc1SCC(=O)NCc1ccccc1 | 648 | 13.4% (inactive) | 5.4% (inactive) | 81.4% | -45% (inactive) | 115% | -0.486 (inactive) | 0.000173 (inactive) | 0.00606 (inactive) | -9.51% (inactive) | -4.1% (inactive) |
| CN1CCN(C(=O)CN(Cc2ccc(Cl)cc2)S(C)(=O)=O)CC1 | 242 | -2.8% (inactive) | 6.8% (inactive) | 92% | -25% (inactive) | 110% | -0.535 (inactive) | 9.7e-06 (inactive) | 0.00447 (inactive) | 18% (inactive) | 19.4% (inactive) |
| COc1ccccc1CN1CC(C(=O)N2CCN(c3ccc(F)cc3)CC2)CC1=O (stereo not drawn) | 400 | 72.8% (active) | -14.7% (inactive) | 101% | -19.6% (inactive) | 106% | -0.583 (inactive) | -4.4e-05 (inactive) | 0.00225 (inactive) | 16.3% (inactive) | 7.05% (inactive) |
| COc1ccc2c(c1)C(=NO)c1cc(OC)ccc1-2 | 667 | -26.7% (inactive) | 15.4% (inactive) | 101% | -48.8% (inactive) | 116% | -0.373 (inactive) | -8e-05 (inactive) | 0.00525 (inactive) | -23.1% (inactive) | -28.9% (inactive) |
| O=C(NCc1ccc2c(c1)OCO2)c1cc2n(n1)C(C(F)(F)F)CC(c1ccc3c(c1)OCO3)N2 (stereo not drawn) | 407 | -1.6% (inactive) | 26.5% (inactive) | 89.1% | -32% (inactive) | 106% | -0.558 (inactive) | -4.2e-05 (inactive) | 0.0053 (inactive) | 18.5% (inactive) | 24.4% (inactive) |
| Cc1cc(-c2ccccc2)nc2cc(C(N)=O)nn12 | 331 | -5.5% (inactive) | 14.7% (inactive) | 86.6% | -129% (inactive) | 116% | -0.424 (inactive) | -2.5e-05 (inactive) | 0.0052 (inactive) | 15.9% (inactive) | 13.7% (inactive) |
| COc1cccc(CNc2cccc3cccnc23)c1O | 477 | 5% (inactive) | 19.2% (inactive) | 79.7% | -165% (inactive) | 122% | -0.564 (inactive) | -7.6e-05 (inactive) | 0.00309 (inactive) | 13% (inactive) | 8.77% (inactive) |
| O=C(NC(NC1CCS(=O)(=O)C1)C(=O)c1cccs1)c1ccccc1 (stereo not drawn) | 269 | 3.9% (inactive) | 0.8% (inactive) | 101% | 12.8% (inactive) | 96.3% | -0.572 (inactive) | -2.1e-05 (inactive) | 0.00591 (inactive) | 7.41% (inactive) | 18.4% (inactive) |
| O=C1c2ccccc2NC(c2ccco2)N1O (stereo not drawn) | 426 | 3% (inactive) | -3.7% (inactive) | 110% | -169% (inactive) | 132% | -0.579 (inactive) | -2.1e-05 (inactive) | 0.006 (inactive) | 8.36% (inactive) | 10.8% (inactive) |
| Nc1nc(C2C(=O)CCCC2=O)cs1 | 391 | -16.3% (inactive) | -1.6% (inactive) | 103% | -93.1% (inactive) | 148% | -0.511 (inactive) | -9.1e-05 (inactive) | 0.00345 (inactive) | 8.39% (inactive) | 2.35% (inactive) |
| Nc1nc(CN2CCOCC2)cs1 | 650 | -4.8% (inactive) | 7.7% (inactive) | 104% | 14.6% (inactive) | 113% | -0.577 (inactive) | -2.3e-05 (inactive) | 0.00598 (inactive) | 15.2% (inactive) | 14.7% (inactive) |
| Cc1ccc(NC(=O)C2CCCNC2=O)nc1 (stereo not drawn) | 265 | -2.2% (inactive) | 5.8% (inactive) | 86.6% | -48.5% (inactive) | 82.2% | -0.448 (inactive) | -4.9e-05 (inactive) | 0.00534 (inactive) | 2.07% (inactive) | -1.11% (inactive) |
| Cc1cc(-c2ccccc2)c2nncn2n1 | 304 | 0.9% (inactive) | -3% (inactive) | 108% | 1.4% (inactive) | 107% | -0.492 (inactive) | -1.4e-05 (inactive) | 0.00457 (inactive) | 18.1% (inactive) | 15.3% (inactive) |
| COC(=O)c1[nH]c2ccccc2c1NC(=O)CN1CCC(C(N)=O)(N2CCCCC2)CC1 | 259 | 3.8% (inactive) | 6.6% (inactive) | 72.7% | -114% (inactive) | 168% | -0.598 (inactive) | -1.9e-05 (inactive) | 0.00286 (inactive) | 20.8% (inactive) | 30.6% (inactive) |
| COc1ccc(N2CCN(C(=O)CN3C(=O)C4CC=CCC4C3=O)CC2)cc1 (stereo not drawn) | 693 | 9.7% (inactive) | 11% (inactive) | 108% | 55.9% (inactive) | 90.3% | -0.575 (inactive) | 3.5e-05 (inactive) | 0.00533 (inactive) | -11% (inactive) | -14.6% (inactive) |
| CCOC(=O)CC(NS(=O)(=O)c1ccc(NC(C)=O)cc1)c1ccc(OCC)cc1 (stereo not drawn) | 376 | 9.9% (inactive) | -7.9% (inactive) | 95.7% | -101% (inactive) | 126% | -0.588 (inactive) | 3.6e-06 (inactive) | 0.00588 (inactive) | 14% (inactive) | 17.3% (inactive) |
| N#CCc1nc(CSc2nc3ccccc3s2)cs1 | 347 | -4.4% (inactive) | -7.5% (inactive) | 98% | -27.5% (inactive) | 114% | -0.551 (inactive) | -2.5e-05 (inactive) | 0.0089 (inactive) | -24.2% (inactive) | -87.8% (inactive) |
